Assay results: ChEMBL document CHEMBL1157925, “Identification of a novel series of potent RON receptor tyrosine kinase inhibitors” (Bioorg Med Chem Lett, 2010); call rule not given here

Key:
[1] = molecular target: Vascular endothelial growth factor receptor 2 (Homo sapiens, UniProt P35968); assay: Inhibition of VEGFR2
Method in brief: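 GST-fused VEGFR-2/KDR catalytic domain from baculovirus-infected Sf9 cells, glutathione-agarose purified, 5 nM. Buffer: 60 mM Hepes pH 7.5, 3 mM MgCl2, 3 mM MnCl2, 1.2 mM β-mercaptoethanol, 0.1 mg/mL BSA, 3 µM vanadate. Mg-ATP at 2× Km. Enzyme, inhibitor and ATP were first combined for 4 min on ice. Reaction ran on immobilized poly(Glu4,Tyr) at 30 °C for 10 min and was stopped with EDTA. DELFIA Eu-anti-phosphotyrosine read-out. Seven concentrations in triplicate; IC50 from a 4-parameter fit.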

[2] = molecular target: Macrophage-stimulating protein receptor (Homo sapiens, UniProt Q04912); assay: Inhibition of TPR-tagged RON catalytic domain expressed in HEK293 cells; format: cell-based
[3] = molecular target: T1, Hepatocyte growth factor receptor (Homo sapiens, UniProt P08581); assay: Inhibition of c-Met
[4] = molecular target: 3-phosphoinositide-dependent protein kinase 1 (Homo sapiens) (UniProt O15530); assay: Inhibition of PDK1; details: concentration not given here
[5] = molecular target: Cytoplasmic tyrosine-protein kinase BMX (Homo sapiens) (UniProt P51813); assay: Inhibition of BMX; details: concentration not given here
Method in brief: (§1)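 Outsourced kinase panel of 23 enzymes (Millipore KinaseProfiler); single test concentration of 0.1 µM; percent inhibition of kinase activity reported.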

[6] = molecular target: Angiopoietin-1 receptor (Homo sapiens) (UniProt Q02763); assay: Inhibition of Tie2; details: concentration not given here; method in brief: as §1
[7] = molecular target: T1, Hepatocyte growth factor receptor; assay: Inhibition of c-Met phosphorylation in human MKN45 cells; format: cell-based, MKN-45
HCT-116 = assay: Antitumor activity against human HCT116 cells by MTT assay
[8] = Half life in rat at 2.5 mg/kg, iv; format: ADME, organism-based; set-up: dose 2.5 mg/kg, route intravenous; details: in vivo
[9] = molecular target: Glycogen synthase kinase-3 beta (Homo sapiens) (UniProt P49841); assay: Inhibition of GSK3-beta; details: concentration not given here; method in brief: as §1
[10] = molecular target: Phosphatidylinositol 4,5-bisphosphate 3-kinase catalytic subunit beta isoform (Homo sapiens) (UniProt P42338); assay: Inhibition of PI3Kbeta; details: concentration not given here; method in brief: as §1
[11] = molecular target: RAF proto-oncogene serine/threonine-protein kinase (Homo sapiens) (UniProt P04049); assay: Inhibition of c-Raf; details: concentration not given here; method in brief: as §1
[12] = molecular target: RAC-alpha serine/threonine-protein kinase (Homo sapiens) (UniProt P31749); assay: Inhibition of PKBalpha; details: concentration not given here; method in brief: as §1
[13] = molecular target: LIM domain kinase 1 (Homo sapiens) (UniProt P53667); assay: Inhibition of LIMK1; details: concentration not given here; method in brief: as §1
[14] = molecular target: ALK tyrosine kinase receptor (Homo sapiens) (UniProt Q9UM73); assay: Inhibition of ALK; details: concentration not given here; method in brief: as §1
[15] = Oral bioavailability in rat at 5 mg/kg, po; format: ADME, organism-based; details: in vivo
[16] = molecular target: Proto-oncogene tyrosine-protein kinase receptor Ret (Homo sapiens) (UniProt P07949); assay: Inhibition of Ret; details: concentration not given here; method in brief: as §1
[17] = molecular target: Ephrin type-B receptor 4 (Homo sapiens) (UniProt P54760); assay: Inhibition of EphB4; details: concentration not given here; method in brief: as §1
[18] = Clearance in rat at 2.5 mg/kg, iv and 5 mg/kg, po; format: ADME, organism-based; details: in vivo
Rattus norvegicus = assay: Cmax in rat at 5 mg/kg, po; format: ADME, organism-based; set-up: dose 5 mg/kg, route oral; details: in vivo
[19] = molecular target: Focal adhesion kinase 1 (Homo sapiens) (UniProt Q05397); assay: Inhibition of FAK; details: concentration not given here; method in brief: as §1
[20] = molecular target: Receptor-type tyrosine-protein kinase FLT3 (Homo sapiens) (UniProt P36888); assay: Inhibition of FLT3; details: concentration not given here; method in brief: as §1
[21] = molecular target: Mast/stem cell growth factor receptor Kit (Homo sapiens) (UniProt P10721); assay: Inhibition of cKit; details: concentration not given here; method in brief: as §1
[22] = molecular target: Tyrosine-protein kinase JAK3 (Homo sapiens) (UniProt P52333); assay: Inhibition of JAK3; details: concentration not given here; method in brief: as §1
[23] = Volume of distribution at steady state in rat at 2.5 mg/kg, iv and 5 mg/kg, po; format: ADME, organism-based; details: in vivo, read-out: Vdss
[24] = Tmax in rat at 5 mg/kg, po; format: ADME, organism-based; set-up: dose 5 mg/kg, route oral; details: in vivo
[25] = molecular target: Serine/threonine-protein kinase haspin (Homo sapiens) (UniProt Q8TF76); assay: Inhibition of haspin; details: concentration not given here; method in brief: as §1
[26] = molecular target: Inhibitor of nuclear factor kappa-B kinase subunit beta (Homo sapiens) (UniProt O14920); assay: Inhibition of IKK-beta; details: concentration not given here; method in brief: as §1
[27] = molecular target: Serine/threonine-protein kinase pim-1 (Homo sapiens) (UniProt P11309); assay: Inhibition of PIM1; details: concentration not given here; method in brief: as §1
[28] = molecular target: Serine/threonine-protein kinase Chk1 (Homo sapiens) (UniProt O14757); assay: Inhibition of CHK1; details: concentration not given here; method in brief: as §1
[29] = molecular target: Dual specificity mitogen-activated protein kinase kinase 1 (Homo sapiens) (UniProt Q02750); assay: Inhibition of MEK1; details: concentration not given here; method in brief: as §1

## CN(C)C(=O)c1ccc(-c2cc3nccc(Oc4ccc(NC(=O)c5cnn(-c6ccccc6)c5C(F)(F)F)cc4F)c3s2)nc1
[1]
  IC50: 2500 nM

## Cn1cnc(-c2cc3nccc(Oc4ccc(NC(=O)c5cnn(C)c5C(F)(F)F)cc4F)c3s2)c1
[1]
  IC50: 700 nM
[2]
  IC50: > 1000 nM
[3]
  IC50: 60 nM

## CCCc1c(C(=O)Nc2ccc(Oc3ccnc4cc(-c5cn(C)cn5)sc34)c(F)c2)cnn1-c1ccccc1
[1]
  IC50: 1900 nM

## CN(C)CCN(C)C(=O)c1ccc(-c2cc3nccc(Oc4ccc(NC(=O)c5cnn(-c6ccccc6)c5C(F)(F)F)cc4F)c3s2)cc1
[1]
  IC50: 700 nM

## Cn1cnc(-c2cc3nccc(Oc4ccc(NC(=O)c5cnn(-c6ccccc6)c5C(F)(F)F)cc4F)c3s2)c1
[4]
  inhibition: < 40%
[1]
  IC50: > 10000 nM
[5]
  inhibition: < 40%
[6]
  inhibition: < 40%
[7]
  IC50: 500 nM
HCT-116; Homo sapiens, HCT-116
  IC50: 80 nM
[8]
  half-life: 2.7 h
[9]
  inhibition: < 40%
[10]
  inhibition: < 40%
[11]
  inhibition: < 40%
[12]
  inhibition: < 40%
[13]
  inhibition: < 40%
[14]
  inhibition: < 40%
[15]
  bioavailability: > 30%
[2]
  IC50: 50 nM
[16]
  inhibition: < 40%
[17]
  inhibition: < 40%
[18]
  clearance: 10.5 mL/min/kg
Rattus norvegicus
  Cmax normalised: 0.25 µM/mg/kg
[19]
  inhibition: < 40%
[20]
  inhibition: 96%
[21]
  inhibition: < 40%
[22]
  inhibition: < 40%
[23]
  Vd: 2.4 L/kg
[24]
  Tmax: 6 h
[3]
  IC50: 150 nM
[25]
  inhibition: < 40%
[26]
  inhibition: < 40%
[27]
  inhibition: < 40%
[28]
  inhibition: < 40%
[29]
  inhibition: < 40%

## Cn1ccnc1-c1cc2nccc(Oc3ccc(NC(=O)c4cnn(-c5ccccc5)c4C(F)(F)F)cc3F)c2s1
[1]
  IC50: 1400 nM

## Cn1cnc(-c2cc3nccc(Oc4ccc(NC(=O)c5cnn(-c6ccccc6)c5)cc4F)c3s2)c1
[1]
  IC50: 1400 nM

## CN(C)[C@H]1CCN(C(=O)c2ccc(-c3cc4nccc(Oc5ccc(NC(=O)c6cnn(-c7ccccc7)c6C(F)(F)F)cc5F)c4s3)cc2)C1
[1]
  IC50: 1000 nM

## Cn1cnc(-c2cc3nccc(Oc4ccc(NC(=O)c5cnn(-c6ccccc6)c5N)cc4F)c3s2)c1
[1]
  IC50: 800 nM
[2]
  IC50: > 1000 nM
[3]
  IC50: 180 nM

## Cc1c(C(=O)Nc2ccc(Oc3ccnc4cc(-c5cn(C)cn5)sc34)c(F)c2)cnn1-c1ccccc1
[1]
  IC50: 2000 nM

## CS(=O)(=O)CCNCc1ccc(-c2cc3nccc(Oc4ccc(NC(=O)c5cnn(-c6ccccc6)c5C(F)(F)F)cc4F)c3s2)cc1
[1]
  IC50: 1100 nM

## CC(=O)N1CC=C(c2cc3nccc(Oc4ccc(NC(=O)c5cnn(-c6ccccc6)c5C(F)(F)F)cc4F)c3s2)CC1
[1]
  IC50: 1400 nM

## COc1cc2nccc(Oc3ccc(NC(=O)c4cnn(-c5ccccc5)c4C(F)(F)F)cc3F)c2cc1OC
[1]
  IC50: > 2000 nM

## COCCNC(=O)c1ccc(-c2cc3nccc(Oc4ccc(NC(=O)c5cnn(-c6ccccc6)c5C(F)(F)F)cc4F)c3s2)nc1
[1]
  IC50: 5300 nM

## Cn1cnc(-c2cc3nccc(Oc4ccc(NC(=O)c5cnn(C(C)(C)C)c5C(F)(F)F)cc4F)c3s2)c1
[1]
  IC50: 3000 nM

## Cn1cnc(-c2cc3nccc(Oc4ccc(NC(=O)N5CCN(c6ccccc6)C5=O)cc4F)c3s2)c1
[1]
  IC50: 10 nM
HCT-116; hct-116
  IC50: Not Active

## CN(C)C(=O)c1ccc(-c2cc3nccc(Oc4ccc(NC(=O)c5cnn(-c6ccccc6)c5C(F)(F)F)cc4F)c3s2)cc1
[1]
  IC50: 1400 nM

## COC[C@H](C)N(Cc1ccc(-c2cc3nccc(Oc4ccc(NC(=O)c5cnn(-c6ccccc6)c5C(F)(F)F)cc4F)c3s2)cc1)C(C)=O
[1]
  IC50: 2500 nM

## CNC(=O)c1cc(Oc2ccc(NC(=O)c3cnn(-c4ccccc4)c3C(F)(F)F)cc2F)ccn1
[1]
  IC50: > 20000 nM
[2]
  IC50: > 10000 nM
[3]
  IC50: > 15000 nM
